Source: PubChem BioAssay
Results filed as inconclusive are left out.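 The calls were made as follows, unless noted: active = viability at or below 27.92% in each of two runs, the all-compound median minus 4 SD; inconclusive = no clear call, values can overlap the other calls; inactive = the rest.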

Assays:
[1] = OD615 S. cerevisiae growth inhibition, permissive medium, pilot counter-assay, permissive growth control for S. cerevisiae lifespan shortening project (AID 705;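 active = growth inhibition above 25% in both replicates, a cutoff set 3 SD above the mean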); conditions: OD615, 24 h, at 10 µM, active compounds read high
Method in brief: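 System: Engineered DeaD yeast | Buffer or medium: SC raffinose/galactose permissive medium | Doses: 10 µM single dose, 0.25% DMSO | Times: 24 h exposure, 30 °C | Measured by: OD615 turbidity read | Read-out: Yeast growth inhibition indicated by reduced 24 h OD615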

[2] = Restrictive medium S. cerevisiae growth inhibition, OD615, pilot screen of yeast lifespan reduction project, restrictive growth control (AID 706;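 active = growth inhibition above a set limit, 3 SD over mean compound inhibition, in both replicates, cut at about 43% in these data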;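 also: modified DeaD lifespan yeast strain shifted to restrictive glucose medium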); conditions: OD615, 48 h, at 10 µM, active compounds read high
Method in brief: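 Assay system: engineered S. cerevisiae DeaD strain; Buffer or medium: CSMM-D glucose medium; Dosing: 10 µM compound, 0.25% DMSO; Times: cell pre-growth 4 h, compound exposure 48 h, 30 °C; Detection: absorbance (optical density) measured at 615 nm.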

[3] = viability gain of MRP-1-high H69AR cells under doxorubicin, pilot screen, MRP-1 activator project, CellTiter-Glo, duplicate (AID 807;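 active = viability increase at or above a cutoff of the median across tested compounds plus 3 SD, cut at about 8.5% in these data, passing the limit was not always enough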;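 also: compound pretreatment 18-22 h then 72 h combined with doxorubicin; 0% = doxorubicin alone and 100% = vehicle without doxorubicin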); conditions: H69AR viability with doxorubicin, CellTiter-Glo luminescence; at 10 µM; active compounds read high
[4] = growth suppression of beta-catenin knockout HCT116, pilot screen, human colon tumor cells (AID 823;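 active = cell viability at or below a set limit in both duplicate runs, the limit being the all-compound median minus 4 SD, cut at about 23% in these data, passing the limit was not always enough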;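 also: 0% = wells killed by 20 µM Hyamine and 100% = untreated DMSO cell wells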); conditions: CellTiter-Glo, 60 h, at 10 µM, active compounds read low
[5] = growth suppression of PTEN-deleted HCT116, pilot screen, cell-based, HCT116 clonal line, CellTiter-Glo (AID 824); conditions: 60 h, at 10 µM, active compounds read low;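 also: 0% = 20 µM Hyamine control and 100% = vehicle cell control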
[6] = inhibitors of the yeast RAM network, pilot screen, dse1pr::URA3 reporter, 5-FOA selection (AID 869;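 active = inhibition over a set limit, the all-compound mean plus 3 SD, in both replicate runs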;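 also: 0% = DMSO wells with no growth and 100% = 10 µM 1-NA-PP1 with full growth; RAM network block rescues cells from 5-FOA so hits raise OD615 growth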); conditions: S. cerevisiae dse1pr::URA3 5-FOA growth, OD615, 2 d; at 10 µM; active compounds read high; strain carries analog-sensitive mutant Cbk1 kinase
[7] = RAM signaling pathway blockade in yeast – S. cerevisiae, Pdr1DBD-CYC8 efflux-inhibited sensitized strain, primary screen (AID 1298;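 active = RAM network inhibition above 8.4% in each of two replicates, 3 SD over the compound average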;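 also: 0% = DMSO untreated cells without growth and 100% = 10 µM 1-NA-PP1 full growth; higher means more yeast growth rescued from 5-FOA killing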); conditions: S. cerevisiae cbk1-as DSE1-URA3 strain, 5-FOA growth OD615, 2 d; at 50 µM; active compounds read high

COc1cc2[nH]c(=O)n(CCCC(=O)NCCc3ccccc3)c(=O)c2cc1OC
inactive: growth inhibition [1] -4.08% | growth inhibition [2] -7.02% | viability increase [3] -3.37% | viability [4] 99% | viability [5] 94.5% | inhibition [6] 3.42% | RAM network inhibition [7] 2.87%

CCn1c(=O)c2cc(C(=O)N3CCCC3)sc2c2ccccc21
inactive: growth inhibition [1] -4.95% | growth inhibition [2] 13% | viability increase [3] -1.55% | viability [4] 111% | viability [5] 96.8% | inhibition [6] 1.59% | RAM network inhibition [7] 2.1%

CCCn1c(C(O)c2ccc3c(c2)OCO3)nc2ccccc21 (stereo unspecified)
inactive: growth inhibition [1] 1.37% | growth inhibition [2] -13.8% | viability increase [3] 0.23% | viability [4] 100% | viability [5] 102% | inhibition [6] 2.31% | RAM network inhibition [7] 0.88%

COc1ccccc1OCCNC(=O)c1ccc(S(=O)(=O)N(C)C)cc1
inactive: growth inhibition [1] -3.92% | growth inhibition [2] 3.39% | viability increase [3] -1.91% | viability [4] 100% | viability [5] 91.9% | inhibition [6] -0.715% | RAM network inhibition [7] 2.71%

CCSc1nc2c(c(=O)n1-c1ccc(F)cc1)SCC2
inactive: growth inhibition [1] -7.3% | growth inhibition [2] -6.39% | viability increase [3] -2.75% | viability [4] 89.2% | viability [5] 94.2% | inhibition [6] 1.18% | RAM network inhibition [7] -0.35%

Cc1ccc(N2Cc3ccccc3OC(C)C2=O)cc1 (stereo unspecified)
inactive: growth inhibition [1] -1.43% | growth inhibition [2] 0.105% | viability increase [3] -3.99% | viability [4] 90.3% | viability [5] 91.3% | inhibition [6] 0.735% | RAM network inhibition [7] 1.16%

CCN1CCN(C(=O)C2CCN(S(=O)(=O)c3cccc4cccnc34)CC2)CC1
inactive: growth inhibition [1] -6.23% | growth inhibition [2] 2.11% | viability increase [3] -0.43% | viability [4] 108% | viability [5] 96.3% | inhibition [6] 2.33% | RAM network inhibition [7] 0.98%

CC(C)(C)NC(=O)c1ccc(NC(=O)C2COc3ccccc3O2)cc1 (stereo unspecified)
inactive: growth inhibition [1] -6.05% | growth inhibition [2] -6.04% | viability increase [3] -0.73% | viability [4] 99.3% | viability [5] 96.4% | inhibition [6] 1.9% | RAM network inhibition [7] -0.88%

CCN1C(=O)CS/C1=N\c1nccs1
inactive: growth inhibition [1] 1.12% | growth inhibition [2] 1.68% | viability increase [3] 0.86% | viability [4] 105% | viability [5] 105% | inhibition [6] 1.64% | RAM network inhibition [7] -1.23%

CC(=O)Nc1ccc(NC(=O)c2oc3cc(C)c(C)cc3c2C)cc1
inactive: growth inhibition [1] -7.1% | growth inhibition [2] -17% | viability increase [3] -0.82% | viability [4] 104% | viability [5] 96.4% | inhibition [6] 2.38% | RAM network inhibition [7] 5.95%

CN1CCCN(Cc2ccccc2C(F)(F)F)CC1
inactive: growth inhibition [1] 1.78% | growth inhibition [2] 1.52% | viability increase [3] -1.78% | viability [4] 97.6% | viability [5] 98.1% | inhibition [6] 1.25% | RAM network inhibition [7] 1.53%

Cn1c(=O)oc2cc(S(=O)(=O)N3CCC(C(=O)NCc4cccs4)CC3)ccc21
inactive: growth inhibition [1] -3.54% | growth inhibition [2] 4.04% | viability increase [3] -0.3% | viability [4] 95.1% | viability [5] 90.2% | inhibition [6] 0.335% | RAM network inhibition [7] 1.5%

O=S(=O)(c1cccc(-c2nnc(-c3cccnc3)o2)c1)N1CCCCC1
inactive: growth inhibition [1] 1.58% | growth inhibition [2] -5.17% | viability increase [3] -3.4% | viability [4] 86.9% | viability [5] 84.7% | inhibition [6] 1.22% | RAM network inhibition [7] 2.99%

Cc1cc(Nc2ccc(F)cc2F)n2nc(C)nc2n1
inactive: growth inhibition [1] -20.2% | growth inhibition [2] -3.57% | viability increase [3] -1.98% | viability [4] 104% | viability [5] 98.5% | inhibition [6] 0.33% | RAM network inhibition [7] 2.94%

Cc1nc2ccccc2c2oc(C(=O)N3CCN(C4CCCCC4)CC3)cc12
inactive: growth inhibition [1] 7.91% | growth inhibition [2] 8.38% | viability increase [3] -3.69% | viability [4] 44.1% | viability [5] 57.5% | inhibition [6] 0.555% | RAM network inhibition [7] 3.92%

O=C(CNC(=O)c1ccco1)OCC(=O)c1ccccc1
inactive: growth inhibition [1] -8.55% | growth inhibition [2] 3% | viability increase [3] -1.3% | viability [4] 97.3% | viability [5] 94.3% | inhibition [6] 0.98% | RAM network inhibition [7] 0.92%

CCOC(=O)c1nnn(-c2nonc2N)c1COc1ccccc1
inactive: growth inhibition [1] -15.7% | growth inhibition [2] -5.9% | viability increase [3] -2.43% | viability [4] 89.5% | viability [5] 87.4% | inhibition [6] 0.05% | RAM network inhibition [7] 3.66%

CC(C)Cn1c(CN2C(=O)c3ccccc3C2=O)nc2ccccc2c1=O
inactive: growth inhibition [1] -8.43% | growth inhibition [2] -9.18% | viability increase [3] -0.19% | viability [4] 98.4% | viability [5] 93.4% | inhibition [6] 3.54% | RAM network inhibition [7] 5.36%
